The values below come from PubChem BioAssay AID504650 (Molecular Libraries Program, Specialized Chemistry Center, …, 2011).

The source made the active and inactive calls.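 Rule for the calls: active = IC50 at or below 10 µM; inactive = the rest.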

The test deals with Transitional endoplasmic reticulum ATPase (Homo sapiens) (UniProt P55072). Nature of the test: p97 ATPase activity inhibitors, SAR follow-up, biochemical, dose response, round 3 (AID 504650). To be noted: purified p97 ATPase, Kinase-Glo luminescence. The method in brief:
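System: Human p97 ATPase protein | Medium: Tris buffer pH 7.4 containing MgCl2 and EDTA | Reagent: ATP, 500 µM stock solution | Incubation: 10 min room-temperature enzyme–compound preincubation, 30 min 37 °C ATP reaction | Technique: Luminescent readout of unconsumed ATP (Kinase-Glo Plus) | Measure: IC50 from fit of percent remaining activity versus compound concentration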
In general terms: Kinase-Glo measures the ATP left after a reaction by luminescence.

Chain of Transitional endoplasmic reticulum ATPase (Homo sapiens) (P55072 whole entry, looked up): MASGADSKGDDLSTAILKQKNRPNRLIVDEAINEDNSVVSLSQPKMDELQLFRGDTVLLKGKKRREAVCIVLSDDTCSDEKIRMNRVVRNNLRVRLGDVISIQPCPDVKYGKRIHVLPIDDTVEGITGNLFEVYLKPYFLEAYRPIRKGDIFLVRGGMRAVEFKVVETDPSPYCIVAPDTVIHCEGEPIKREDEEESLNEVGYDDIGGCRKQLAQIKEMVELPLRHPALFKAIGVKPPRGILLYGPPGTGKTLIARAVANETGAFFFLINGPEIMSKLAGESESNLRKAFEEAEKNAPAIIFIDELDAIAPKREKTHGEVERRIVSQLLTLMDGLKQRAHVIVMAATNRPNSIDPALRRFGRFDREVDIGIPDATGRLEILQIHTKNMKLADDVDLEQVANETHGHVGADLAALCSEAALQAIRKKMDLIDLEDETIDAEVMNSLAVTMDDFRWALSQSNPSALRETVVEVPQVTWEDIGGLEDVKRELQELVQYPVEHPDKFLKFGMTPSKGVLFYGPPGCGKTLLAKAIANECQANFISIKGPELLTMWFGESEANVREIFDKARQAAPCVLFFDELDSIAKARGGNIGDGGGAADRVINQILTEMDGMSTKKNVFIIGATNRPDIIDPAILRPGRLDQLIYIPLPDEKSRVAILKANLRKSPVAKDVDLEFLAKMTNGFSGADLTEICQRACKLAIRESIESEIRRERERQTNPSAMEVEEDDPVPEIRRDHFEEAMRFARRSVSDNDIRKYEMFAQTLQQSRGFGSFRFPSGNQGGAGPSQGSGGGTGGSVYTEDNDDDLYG

By IC50 is commonly meant the concentration that gives 50% inhibition. Turning to `COc1cccc2c(NCc3ccccc3)nc(-n3c(N)nc4cc(C)c(C)cc43)nc12`, the IC50 was 2 µM. With `COc1cccc2c(NCc3ccccc3)nc(Nc3ccccc3O)nc12`, the IC50 was 2.6 µM. In the case of `COc1cccc2c(NCc3ccccc3)nc(N3CCN(C(C)=O)CC3)nc12`, the IC50 was > 30 µM (inactive). Take `COc1cccc2c(NCC3CCCCC3)nc(N3CCOc4ccccc43)nc12`: the IC50 is 7.4 µM.

In the case of `CCN(CC)CCOc1cccc2c(NCc3ccccc3)nc(N3CCOc4ccccc43)nc12`, the IC50 is 0.4 µM. In the case of `COc1cccc2c(NCc3ccccc3)nc(-n3c(N)nc4ccccc43)nc12`, the IC50 is 0.11 µM. To `COc1cccc2c(NCc3ccccc3)nc(N3CCNc4ccccc43)nc12` belongs 0.9 µM. `COc1cccc2c(NCc3ccccc3)nc(NC(=O)Nc3ccccc3)nc12`: the IC50 is > 30 µM (inactive). `c1ccc(CNc2nc(N3CCc4ccccc4C3)nc3ccccc23)cc1`: the IC50 entry was “inactive”. For the compound `COc1cccc2c(NCc3ccccc3)nc(-n3c(N)nc4c(C)cccc43)nc12`, the IC50 is 0.045 µM.

`COc1cccc2c(NCc3ccc(O)cc3)nc(N3CCOc4ccccc43)nc12`: the IC50 is 2.4 µM. In the case of `COc1cccc2c(NCc3ccc(F)cc3)nc(N3CCOc4ccccc43)nc12`, the IC50 is 1.9 µM.

With `COc1cccc2c(NCc3ccccc3)nc(NC(C)c3ccccc3)nc12` (stereo unspecified), the IC50 result is “inactive”. With `Cc1nc(N2CCOc3ccccc32)nc(NCc2ccccc2)c1C`, the IC50 was 1.1 µM. Consider `COc1cccc2c(NCc3ccccc3)nc(N3CCN(C)c4ccccc43)nc12`, for which the IC50 was 3.1 µM. As for `c1ccc(CNc2nc(N3CCOc4ccccc43)nc3c(-c4ccccc4)cccc23)cc1`, the figure is 3.5 µM.

Regarding `COc1cccc2c(NCc3ccccn3)nc(N3CCOc4ccccc43)nc12`, the IC50 result is “inactive”. As to `Nc1nc2ccccc2n1-c1nc(NCc2ccccc2)c2ccccc2n1`, the concentration for half-maximal inhibition (IC50) is 0.11 µM. Consider `CCCCOc1cccc2c(NCc3ccccc3)nc(N3CCOc4ccccc43)nc12`, for which the IC50 is 2.63 µM.

In the case of `N#CCOc1cccc2c(NCc3ccccc3)nc(N3CCOc4ccccc43)nc12`, the IC50 was 0.4 µM. Turning to `Oc1cccc2c(NCc3ccccc3)nc(N3CCOc4ccccc43)nc12`, the 50% inhibitory concentration (IC50) was 1.2 µM. In the case of `COc1cccc2c(NCc3ccccc3)nc(Nc3nc4ccccc4n3C)nc12`, the IC50 was 0.3 µM. Consider `c1ccc(CNc2nc(N3CCOc4ccccc43)nc3c2CCCC3)cc1`, for which the IC50 was 0.11 µM. Turning to `COc1cccc2c(NCc3cccs3)nc(N3CCOc4ccccc43)nc12`, the IC50 was 1.2 µM. On to `COc1cccc2c(NCc3ccccc3)nc(N3CCOCC3)nc12`, for which the IC50 result was “inactive”. As for `COc1cccc2c(NCc3ccccc3)nc(-n3c(N)nc4cc(Cl)ccc43)nc12`, the figure is 0.7 µM; as for `Clc1ccccc1-c1nc(N2CCCc3ccccc32)c2ccccc2n1`, > 30 µM (inactive); as for `COc1cccc2c(NCc3ccccc3)nc(N3CCN(C(C)=O)c4ccccc43)nc12`, 2.7 µM.

In the case of `COc1ccc(-c2cccc3c(NCc4ccccc4)nc(N4CCOc5ccccc54)nc23)cc1`, the IC50 is 1.1 µM. To `OCCOc1cccc2c(NCc3ccccc3)nc(N3CCOc4ccccc43)nc12` belongs 0.17 µM; to `COc1cccc2c(NCc3ccccc3)nc(-n3cnc4ccccc43)nc12`, 3.3 µM. For `COc1cccc2c(NCc3ccccc3)nc(N3CCN(C)CC3)nc12`, the IC50 was > 30 µM (inactive). On to `COc1cccc2c(NCc3ccccc3)nc(-n3c(N)nc4cc(Br)ccc43)nc12`, for which the IC50 is 0.8 µM. Turning to `c1ccc(CNc2ccnc(N3CCOc4ccccc43)n2)cc1`, the IC50 was 2.9 µM.

As to `COc1cccc2c(NCc3ccccc3)nc(-n3c(=O)oc4ccccc43)nc12`, the IC50 was 0.11 µM. Regarding `Nc1nc2ccccc2n1-c1nc2c(c(NCc3ccccc3)n1)CCCC2`, the IC50 is 0.05 µM.

On to `COc1cccc2c(NCc3ccccc3)nc(Nc3nc4ccccc4s3)nc12`, for which the IC50 is 0.5 µM.

Consider `c1ccc2c(c1)OCCN2c1nc(N2CCOc3ccccc32)c2ccccc2n1`, for which the IC50 was > 30 µM (inactive). Regarding `COc1cccc2c(NCc3ccccc3)nc(NCc3cccs3)nc12`, the IC50 is 1.7 µM. `COc1cccc2c(NCc3ccccc3)nc(N3CCOc4ccccc43)nc12`: the 50% inhibitory concentration (IC50) was 0.2 µM. With `Nc1nc2ccccc2n1-c1nccc(NCc2ccccc2)n1`, the IC50 was 2.8 µM.

With `COc1ccc2c(c1)nc(N)n2-c1nc(NCc2ccccc2)c2cccc(OC)c2n1`, the IC50 is 0.48 µM. For the compound `CN(c1ccccc1)c1nc(NCc2ccccc2)c2ccccc2n1`, the IC50 is > 30 µM (inactive). Take `COCCOc1cccc2c(NCc3ccccc3)nc(N3CCOc4ccccc43)nc12`: the IC50 is 0.6 µM.

Turning to `COc1cccc2c(NCc3ccccc3O)nc(N3CCOc4ccccc43)nc12`, the IC50 was 4.6 µM. In the case of `COc1cccc2c(NCc3ccccc3)nc(N(C)Cc3ccccc3)nc12`, the IC50 was 7 µM.

As for `COc1cccc2c(NCc3ccccn3)nc(N3CCNc4ccccc43)nc12`, the IC50 is > 30 µM (inactive).

For the compound `CC(C)Nc1nc(Nc2cccc(Cl)c2)nc2ccccc12`, the IC50 is > 30 µM (inactive). For `COc1cccc2c(NCc3ccccc3)nc(Nc3cc(C)cc(F)c3)nc12`, the IC50 is 1.5 µM. With `COc1cccc2c(NCc3ccccc3)nc(NCC3CCCCC3)nc12`, the IC50 is 5.4 µM. Take `c1ccc(CNc2nc(N3CCOc4ccccc43)nc3ccsc23)cc1`: the IC50 is 0.4 µM. On to `COc1cccc2c(NCc3ccccc3)nc(NCc3cncs3)nc12`, for which the IC50 entry is “inactive”. Consider `COc1cccc2c(NCc3ccccc3)nc(Nc3cccc(Cl)c3)nc12`, for which the IC50 is 0.5 µM. Regarding `COc1cccc2c(NCc3ccccc3)nc(-n3c(N)nc4cc(F)ccc43)nc12`, the IC50 was 0.08 µM.

Consider `COc1cccc2c(NCc3ccccc3)nc(-n3c(N)nc4cc(C)ccc43)nc12`, for which the IC50 was 0.24 µM. Turning to `COc1cccc2c(NCc3ccccc3)nc(Nc3cccc(F)c3)nc12`, the concentration for half-maximal inhibition (IC50) was 0.52 µM.
